Assay results from ChEMBL document CHEMBL3232764, “Influence of the adamantyl moiety on the activity of biphenylacrylohydroxamic acid-based HDAC inhibitors” (Eur J Med Chem, 2014).

What was measured:
Histone deacetylase 7 = biological target: T1, Histone deacetylase 7 (Homo sapiens, UniProt Q8WUI4); assay: Inhibition of human HDAC7 using fluorogenic tetrapeptide RHKKAc as substrate
T1 sequence (Q8WUI4 whole entry): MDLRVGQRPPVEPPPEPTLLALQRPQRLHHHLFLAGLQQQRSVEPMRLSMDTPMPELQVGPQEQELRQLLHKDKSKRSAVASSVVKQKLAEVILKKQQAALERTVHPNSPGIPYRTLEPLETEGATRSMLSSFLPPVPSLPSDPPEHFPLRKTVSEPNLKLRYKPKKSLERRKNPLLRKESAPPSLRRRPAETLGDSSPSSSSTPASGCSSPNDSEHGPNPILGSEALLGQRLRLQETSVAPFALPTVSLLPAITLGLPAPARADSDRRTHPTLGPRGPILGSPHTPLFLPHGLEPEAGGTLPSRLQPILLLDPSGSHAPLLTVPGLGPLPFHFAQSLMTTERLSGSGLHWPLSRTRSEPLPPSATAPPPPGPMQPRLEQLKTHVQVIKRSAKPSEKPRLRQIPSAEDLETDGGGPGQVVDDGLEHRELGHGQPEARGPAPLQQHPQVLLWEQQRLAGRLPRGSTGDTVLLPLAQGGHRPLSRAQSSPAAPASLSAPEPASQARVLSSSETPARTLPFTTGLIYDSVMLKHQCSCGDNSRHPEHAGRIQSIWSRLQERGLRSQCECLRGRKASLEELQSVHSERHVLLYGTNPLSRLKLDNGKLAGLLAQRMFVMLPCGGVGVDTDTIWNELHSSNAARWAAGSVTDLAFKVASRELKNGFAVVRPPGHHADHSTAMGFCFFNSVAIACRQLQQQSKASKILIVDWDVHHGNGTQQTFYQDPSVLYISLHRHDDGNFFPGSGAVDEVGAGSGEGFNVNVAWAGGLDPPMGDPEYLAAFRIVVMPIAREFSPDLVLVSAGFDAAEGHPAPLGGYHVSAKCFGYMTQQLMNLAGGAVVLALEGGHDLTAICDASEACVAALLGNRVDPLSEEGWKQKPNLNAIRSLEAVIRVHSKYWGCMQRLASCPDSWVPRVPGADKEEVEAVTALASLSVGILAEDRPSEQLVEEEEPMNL

[1] = Antiproliferative activity against p53 defective cis-platinum-resistant human IGROV1/Pt1 cells assessed as growth inhibition after 72 hrs; format: functional, cell-based; conditions: IGROV-1/Pt1, 72 h
Outline: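 Log-phase cells seeded in duplicate in 6-well plates; drug added 24 h after seeding. Cells harvested 72 h after drug exposure and counted with a cell counter. IC50 = drug concentration giving 50% reduction in cell number versus untreated control.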

Structure (SMILES)	IC50 (Histone deacetylase 7) [µM]	IC50 [1] [µM]
COc1ccc(-c2ccc(/C=C/C=C/C(=O)NO)cc2)cc1	> 100	–
COc1ccc(-c2ccc(/C=C/C=C/C(=O)NO)cc2)cc1C12CC3CC(CC(C3)C1)C2	–	2.03
